Results published in ChEMBL document CHEMBL4673214, “Synthesis and antibacterial bioactivities of cationic deacetyl linezolid amphiphiles” (Eur J Med Chem, 2018).
≈ marks a conversion by molar mass, not a printed value. Calls of active or inactive are those of the source. The rule behind the calls is not given here.

Assays:
Cell membrane [1] = test: Induction of cytoplasmic membrane depolarization in Staphylococcus aureus ATCC 29213 at 20 ug/ml measured for 12 mins by DiSC35 dye-based fluorescence assay; type: subcellular; conditions: dose 20.0 µg/ml
Outline: (§1)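 Mid-log bacteria were washed and resuspended at ~10^8 CFU/mL: S. aureus in PBS, E. coli in 5 mM HEPES/5 mM glucose/100 mM KCl (1:1:1). Cells were loaded with diSC35 (10 µM stock) for 30 min (S. aureus) or 40 min (E. coli, plus EDTA). Fluorescence (ex 622/em 670 nm) was read for an 8 min baseline, then every 2 min for 12 min after compound at 20 µg/mL final. Water served as control.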

Cell membrane [2] = test: Induction of cytoplasmic membrane depolarization in Escherichia coli ATCC 25922 at 20 ug/ml measured for 12 mins by DiSC35 dye-based fluorescence assay; type: subcellular; conditions: dose 20.0 µg/ml; outline: as §1
Cell membrane [3] = test: Induction of outer membrane permeabilization in Escherichia coli ATCC 25922 at 20 ug/ml measured for 12 mins by NPN dye based fluorescence assay; conditions: dose 20.0 µg/ml
Outline: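 Mid-log E. coli in HEPES/glucose/KCl at ~10^8 CFU/mL was preincubated 40 min with N-phenylnaphthylamine (10 µM stock). Fluorescence (ex 350/em 420 nm) was read for an 8 min baseline, then every 2 min for 12 min after compound at 20 µg/mL final. Water served as control.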

Cell membrane [4] = test: Induction of inner membrane permeabilization in Escherichia coli ATCC 25922 at 20 ug/ml measured for 12 mins by propidium iodide staining based fluorescence microscopic analysis; conditions: dose 20.0 µg/ml
Outline: (§2)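 Mid-log bacteria were washed and resuspended at ~10^8 CFU/mL and preincubated with propidium iodide (10 µM stock) for 30 min (S. aureus) or 40 min (E. coli). Fluorescence (ex 535/em 617 nm) was read on a plate for an 8 min baseline, then every 2 min for 12 min after compound at 20 µg/mL final. Water served as control.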

Cell membrane [5] = test: Induction of inner membrane permeabilization in Staphylococcus aureus ATCC 29213 at 20 ug/ml measured for 12 mins by propidium iodide staining based fluorescence microscopic analysis; conditions: dose 20.0 µg/ml; outline: as §2
Enterobacteriaceae [6] = test: Antibacterial activity against NDM1 producing carbapenem-resistant Enterobacteriaceae clinical isolate 10 assessed as reduction in bacterial growth incubated for 16 to 20 hrs by CLSI-based broth microdilution method; type: functional; conditions: time 16-20 hrs
Outline: (§3)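 Clinical isolates tested by broth microdilution in cation-adjusted Mueller-Hinton broth. Cultures grown 4-6 h (~10^8 CFU/mL) were diluted to ~10^6 CFU/mL and mixed 1:1 with compound serial dilutions made from 256 down to 0.5 µg/mL (pre-mixing). Plates held at 37 °C for 16-20 h, then read for growth. Each concentration run in duplicate, whole experiment at least twice.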

Enterobacteriaceae [7] = test: Antibacterial activity against NDM1 producing carbapenem-resistant Enterobacteriaceae clinical isolate 8 assessed as reduction in bacterial growth incubated for 16 to 20 hrs by CLSI-based broth microdilution method; type: functional; conditions: time 16-20 hrs; outline: as §3
Enterobacteriaceae [8] = test: Antibacterial activity against NDM1 producing carbapenem-resistant Enterobacteriaceae clinical isolate 7 assessed as reduction in bacterial growth incubated for 16 to 20 hrs by CLSI-based broth microdilution method; type: functional; conditions: time 16-20 hrs; outline: as §3
Enterobacteriaceae [9] = test: Antibacterial activity against NDM1 producing carbapenem-resistant Enterobacteriaceae clinical isolate 6 assessed as reduction in bacterial growth incubated for 16 to 20 hrs by CLSI-based broth microdilution method; type: functional; conditions: time 16-20 hrs; outline: as §3
Enterobacteriaceae [10] = test: Antibacterial activity against NDM1 producing carbapenem-resistant Enterobacteriaceae clinical isolate 5 assessed as reduction in bacterial growth incubated for 16 to 20 hrs by CLSI-based broth microdilution method; type: functional; conditions: time 16-20 hrs; outline: as §3
Enterobacteriaceae [11] = test: Antibacterial activity against NDM1 producing carbapenem-resistant Enterobacteriaceae clinical isolate 4 assessed as reduction in bacterial growth incubated for 16 to 20 hrs by CLSI-based broth microdilution method; type: functional; conditions: time 16-20 hrs; outline: as §3
Enterobacteriaceae [12] = test: Antibacterial activity against NDM1 producing carbapenem-resistant Enterobacteriaceae clinical isolate 3 assessed as reduction in bacterial growth incubated for 16 to 20 hrs by CLSI-based broth microdilution method; type: functional; conditions: time 16-20 hrs; outline: as §3
Enterobacteriaceae [13] = test: Antibacterial activity against NDM1 producing carbapenem-resistant Enterobacteriaceae clinical isolate 2 assessed as reduction in bacterial growth incubated for 16 to 20 hrs by CLSI-based broth microdilution method; type: functional; conditions: time 16-20 hrs; outline: as §3
Enterobacteriaceae [14] = test: Antibacterial activity against NDM1 producing carbapenem-resistant Enterobacteriaceae clinical isolate 1 assessed as reduction in bacterial growth incubated for 16 to 20 hrs by CLSI-based broth microdilution method; type: functional; conditions: time 16-20 hrs; outline: as §3
Klebsiella pneumoniae [15] = test: Antibacterial activity against carbapenem-resistant Klebsiella pneumoniae clinical isolate 10 assessed as reduction in bacterial growth incubated for 16 to 20 hrs by CLSI-based broth microdilution method; type: functional; conditions: time 16-20 hrs; outline: as §3
Klebsiella pneumoniae [16] = test: Antibacterial activity against carbapenem-resistant Klebsiella pneumoniae clinical isolate 9 assessed as reduction in bacterial growth incubated for 16 to 20 hrs by CLSI-based broth microdilution method; type: functional; conditions: time 16-20 hrs; outline: as §3
Klebsiella pneumoniae [17] = test: Antibacterial activity against carbapenem-resistant Klebsiella pneumoniae clinical isolate 8 assessed as reduction in bacterial growth incubated for 16 to 20 hrs by CLSI-based broth microdilution method; type: functional; conditions: time 16-20 hrs; outline: as §3
Klebsiella pneumoniae [18] = test: Antibacterial activity against carbapenem-resistant Klebsiella pneumoniae clinical isolate 7 assessed as reduction in bacterial growth incubated for 16 to 20 hrs by CLSI-based broth microdilution method; type: functional; conditions: time 16-20 hrs; outline: as §3
Klebsiella pneumoniae [19] = test: Antibacterial activity against carbapenem-resistant Klebsiella pneumoniae clinical isolate 6 assessed as reduction in bacterial growth incubated for 16 to 20 hrs by CLSI-based broth microdilution method; type: functional; conditions: time 16-20 hrs; outline: as §3
Klebsiella pneumoniae [20] = test: Antibacterial activity against carbapenem-resistant Klebsiella pneumoniae clinical isolate 5 assessed as reduction in bacterial growth incubated for 16 to 20 hrs by CLSI-based broth microdilution method; type: functional; conditions: time 16-20 hrs; outline: as §3
Klebsiella pneumoniae [21] = test: Antibacterial activity against carbapenem-resistant Klebsiella pneumoniae clinical isolate 4 assessed as reduction in bacterial growth incubated for 16 to 20 hrs by CLSI-based broth microdilution method; type: functional; conditions: time 16-20 hrs; outline: as §3
Klebsiella pneumoniae [22] = test: Antibacterial activity against carbapenem-resistant Klebsiella pneumoniae clinical isolate 3 assessed as reduction in bacterial growth incubated for 16 to 20 hrs by CLSI-based broth microdilution method; type: functional; conditions: time 16-20 hrs; outline: as §3
Klebsiella pneumoniae [23] = test: Antibacterial activity against carbapenem-resistant Klebsiella pneumoniae clinical isolate 2 assessed as reduction in bacterial growth incubated for 16 to 20 hrs by CLSI-based broth microdilution method; type: functional; conditions: time 16-20 hrs; outline: as §3
Enterobacteriaceae [24] = test: Antibacterial activity against NDM1 producing carbapenem-resistant Enterobacteriaceae clinical isolate 9 assessed as reduction in bacterial growth incubated for 16 to 20 hrs by CLSI-based broth microdilution method; type: functional; conditions: time 16-20 hrs; outline: as §3
Salmonella enterica = test: Antibacterial activity against Salmonella enterica ATCC 8387 assessed as reduction in bacterial growth incubated for 16 to 20 hrs by CLSI-based broth microdilution method; type: functional; conditions: time 16-20 hrs
Outline: (§4)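 Broth microdilution following CLSI, in cation-adjusted Mueller-Hinton broth. Inoculum from a 4-6 h culture (~10^8 CFU/mL), diluted to ~10^6 CFU/mL. Water stocks were serially diluted in MHB (256 to 0.5 µg/mL) and mixed 1:1 with the inoculum. Plates ran 16-20 h at 37 °C. MIC was read visually. Each concentration was tested in duplicate, and the experiment was repeated at least twice.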

Escherichia coli = test: Antibacterial activity against Escherichia coli ATCC 25922 assessed as reduction in bacterial growth incubated 16 to 20 hrs by CLSI-based broth microdilution method; type: functional; conditions: time 16-20 hrs; outline: as §4
Enterococcus faecalis = test: Antibacterial activity against Enterococcus faecalis ATCC 29212 assessed as reduction in bacterial growth incubated 16 to 20 hrs by CLSI-based broth microdilution method; type: functional; conditions: time 16-20 hrs; outline: as §4
Klebsiella pneumoniae [25] = test: Antibacterial activity against carbapenem-resistant Klebsiella pneumoniae clinical isolate 1 assessed as reduction in bacterial growth incubated for 16 to 20 hrs by CLSI-based broth microdilution method; type: functional; conditions: time 16-20 hrs; outline: as §3
Staphylococcus aureus = test: Bactericidal activity against early exponential phase of Staphylococcus aureus ATCC 29213 at 4X MIC measured after 6 hrs by time-kill kinetic assay; type: functional, organism-based
Outline: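 S. aureus ATCC 29213 overnight culture diluted 1:10,000 in MHB and shaken at 225 rpm, 37 °C for 2 h to early exponential phase. Exposed to compound at 4× MIC in tubes, 37 °C, 225 rpm. Samples spun down, resuspended in PBS, plated as ten-fold dilutions on MHA overnight at 37 °C, and CFU/mL counted. Biological replicates.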

SMILES: CN[C@H](CC(C)C)C(=O)N[C@H]1C(=O)N[C@@H](CC(N)=O)C(=O)N[C@H]2C(=O)N[C@H]3C(=O)N[C@H](C(=O)N[C@H](C(=O)O)c4cc(O)cc(O)c4-c4cc3ccc4O)[C@H](O)c3ccc(c(Cl)c3)Oc3cc2cc(c3O[C@@H]2O[C@H](CO)[C@@H](O)[C@H](O)[C@H]2O[C@H]2C[C@](C)(N)[C@H](O)[C@H](C)O2)Oc2ccc(cc2Cl)[C@H]1O [VANCOMYCIN]
- Activity (Cell membrane [1]): inactive
- Activity (Cell membrane [2]): inactive
- Activity (Cell membrane [3]): inactive
- Activity (Cell membrane [4]): inactive
- Activity (Cell membrane [5]): inactive
- MIC (Enterobacteriaceae [6]): > 64 µg/mL
- MIC (Enterobacteriaceae [7]): 64 µg/mL (≈ 44.2 µM)
- MIC (Enterobacteriaceae [8]): 64 µg/mL (≈ 44.2 µM)
- MIC (Enterobacteriaceae [9]): 64 µg/mL (≈ 44.2 µM)
- MIC (Enterobacteriaceae [10]): 64 µg/mL (≈ 44.2 µM)
- MIC (Enterobacteriaceae [11]): > 64 µg/mL
- MIC (Enterobacteriaceae [12]): > 64 µg/mL
- MIC (Enterobacteriaceae [13]): > 64 µg/mL
- MIC (Enterobacteriaceae [14]): > 64 µg/mL
- MIC (Klebsiella pneumoniae [15]): > 64 µg/mL
- MIC (Klebsiella pneumoniae [16]): 64 µg/mL (≈ 44.2 µM)
- MIC (Klebsiella pneumoniae [17]): > 64 µg/mL
- MIC (Klebsiella pneumoniae [18]): > 64 µg/mL
- MIC (Klebsiella pneumoniae [19]): > 64 µg/mL
- MIC (Klebsiella pneumoniae [20]): 64 µg/mL (≈ 44.2 µM)
- MIC (Klebsiella pneumoniae [21]): 64 µg/mL (≈ 44.2 µM)
- MIC (Klebsiella pneumoniae [22]): > 64 µg/mL
- MIC (Klebsiella pneumoniae [23]): > 64 µg/mL
- MIC (Enterobacteriaceae [24]): 64 µg/mL (≈ 44.2 µM)
- MIC (Salmonella enterica): 32 µg/mL (≈ 22.1 µM)
- MIC (Escherichia coli): 64 µg/mL (≈ 44.2 µM)
- MIC (Enterococcus faecalis): 2 µg/mL (≈ 1.38 µM)
- MIC (Klebsiella pneumoniae [25]): > 64 µg/mL
- Activity (Staphylococcus aureus): inactive
